Assay [1] deals with NCI-H630. The assay is described as follows: Antitumor activity against human NCI-H630 cell line. The format is functional, cell-based.
In assay [2] the test system is PC-3. Nature of the assay: Antitumor activity against human PC3 cell line. The assay is classed as functional, cell-based.
For assay [3], the system named is SK-MEL-2. Nature of the assay: Antitumor activity against human SK-MEL-2 cell line. The assay is classed as functional, cell-based.
Assay [4] has as its system SK-OV-3. Nature of the assay: Antitumor activity against human SKOV3 cell line. The format is functional, cell-based.
For assay [5], the system named is A498. Nature of the assay: Antitumor activity against human A498 cell line.
Assay [6] relates to A549. The assay is described as follows: Antitumor activity against human A549 cell line.
Assay [7] concerns HCT-116. Nature of the assay: Antitumor activity against human HCT116 cell line. The assay is classed as functional, cell-based.
In assay [8] the test system is MCF7. The assay is described as follows: Antitumor activity against human MCF7 cell line. The format is functional, cell-based.
Assay [9] concerns MKN-45. The assay is described as follows: Antitumor activity against human MKN45 cell line. The format is functional, cell-based.
In assay [10] the test system is RBCs. The assay is described as follows: Hemolytic activity against human red blood cells at 100 ug/ml. The assay is classed as functional, Erythrocyte. The procedure, abridged:
(§1)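 Human erythrocytes exposed to peptide. Hemolysis expressed as % relative to lysis by 0.2% Triton X-100.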

Assay [11] relates to MCF10. Nature of the assay: Antitumor activity against human MCF10a cell line.
For assay [12], the system named is RBCs. Nature of the assay: Hemolytic activity against human red blood cells at 200 ug/ml. The assay is classed as functional, Erythrocyte. The method, boiled down: as §1
In assay [13] the test system is RBCs. Nature of the assay: Hemolytic activity against human red blood cells at 300 ug/ml. The format is functional, Erythrocyte. The method, boiled down:
as §1

Assay [14] concerns RBCs. Nature of the assay: Hemolytic activity against human red blood cells at 400 ug/ml. The format is functional, Erythrocyte. The procedure, abridged:
as §1

The term IC90 denotes the point of the concentration-response curve where the effect stands at 90%. Usually IC50 stands for the concentration that inhibits the measured activity by half. Lower therefore signals inhibition by little substance.

Where a SMILES comes first, the peptide text is derived from it.

Take `CC(=O)O[C@H]1C(=O)[C@@]2(C)[C@H]([C@H](OC(=O)c3ccccc3)[C@]3(O)C[C@H](OC(=O)[C@H](O)[C@@H](NC(=O)c4ccccc4)c4ccccc4)C(C)=C1C3(C)C)[C@]1(OC(C)=O)CO[C@@H]1C[C@@H]2O` [PACLITAXEL]: the IC90 in assay [1] was found to be 0.372 µM; in [2] it was 0.832 µM; in assay [3] it was 0.037 µM; in assay [4], 0.071 µM; in assay [5], 0.229 µM; in [6], 0.041 µM. Moreover, the results for the 90% effect concentration (IC90) in assay [7], in [8] (read-out: IC90) and in [9] were 0.008 µM, 0.015 µM and 0.204 µM, respectively. In addition, the IC50 in assay [4] was 0.005 µM.

On to `CC[C@H](C)[C@H](NC(=O)[C@H](C)NC(=O)[C@H](CS)NC(=O)[C@H](CCCCN)NC(=O)[C@@H](NC(=O)[C@H](CO)NC(=O)[C@@H]1CCCN1C(=O)[C@H](CC(C)C)NC(=O)[C@@H](NC(=O)[C@H](CCCCN)NC(=O)[C@H](CO)NC(=O)[C@H](C)NC(=O)[C@@H](NC(=O)[C@H](CCCCN)NC(=O)[C@H](Cc1ccccc1)NC(=O)[C@H](CC(C)C)NC(=O)[C@H](C)NC(=O)CNC(=O)[C@H](CC(C)C)NC(=O)[C@@H](N)Cc1ccccc1)C(C)C)C(C)C)C(C)C)C(=O)N[C@H](C(=O)N[C@@H](CCCCN)C(=O)N[C@@H](CCCCN)C(=O)N[C@@H](CS)C(=O)O)[C@@H](C)O` (H-FLGALFKVASKVLPSVKCAITKKC-OH), for which the IC50 in assay [1] was 16.4 µM; in [2], 17.1 µM; in [3] it was 18.6 µM; in assay [4], 15 µM; in assay [5], 54.1 µM; in [6] it was 57.1 µM. Further, the IC50 in assay [7] amounted to 44.4 µM; in [8], 72 µM; in assay [9] it was 13.7 µM. Further, the concentration for an effect of 90% (IC90) in assay [1] stood at 25.1 µM; in [2], 22.9 µM; in assay [3], 18.2 µM; in assay [4] it was 23.4 µM; in assay [6] it was 89.1 µM; in [7], 89.1 µM. Further, the IC90 in assay [8] was 93.3 µM; in [9], 24 µM. The Activity in assay [10] amounted to 6.8%.

On to H-FLGALFKWASK-OH, for which the IC50 in [1] was 102 µM; in assay [2], 137 µM; in assay [4] it was 119 µM; in assay [11] it was 343 µM; in assay [5], 169 µM; in [6], 330 µM. Besides, the IC50 amounted to 114 µM in assay [7], 157 µM in assay [8] and 113 µM in assay [9]. In addition, the IC90 was found to be 117 µM in [1]; 195 µM in [2]; 166 µM in [4]; 170 µM in [7]; 229 µM in assay [8] (read-out: IC90); 151 µM in assay [9]. The Activity in assay [10] is listed as 6.21%; in assay [12], 6.36%; in assay [13] it was 6.36%; in assay [14], 6.67%.

Regarding H-FLGWLFKVASK-OH, the IC50 in [1] came out at 58.6 µM; in assay [2], 95.5 µM; in assay [3], 23.5 µM; in assay [4], 71.1 µM; in assay [11] it was 240 µM; in [5] it was 56.5 µM. The IC50 worked out at 82 µM in assay [6], 23.5 µM in assay [7], 59.6 µM in assay [8] and 63.8 µM in assay [9]. Besides, the IC90 came out at 81.3 µM in assay [1]; 112 µM in assay [2]; 46.8 µM in assay [3]; 89.1 µM in [4]; 83.2 µM in assay [5]; 102 µM in [6]. Also, the figures for the IC90 in assay [7], in assay [8] (read-out: IC90) and in [9] were 56.2 µM, 110 µM and 85.1 µM, respectively. In addition, the Activity in assay [10] is on record as 6.52%; in assay [12], 6.82%; in assay [13], 7.12%; in assay [14] it was 9.24%.

H-FLGALFKVASKVL-OH returned an Activity in assay [10] of 25.8%.

On to H-FLGALFKVASK-OH, for which the Activity is reported as 6.06% in assay [10], 6.06% in assay [12], 6.06% in [13] and 6.21% in assay [14].

The record behind these values is ChEMBL document CHEMBL1146866, “Structural determinants for the membrane interaction of novel bioactive undecapeptides derived from gaegurin 5” (J Med Chem, 2006).
